Hits are enriched below; roughly 1.5% of the tested compounds scored in any of these assays.
Runt-CBFb FRET – Runt domain-CBFb interaction inhibition; Cerulean-Runt/Venus-CBFb FRET ratio 530/480, 1 h; inhibition, % at 20 µM; 0.46% of 220,000 active;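 active means inhibition over about 50% at 20 µM in the single-dose screen, limit read from the data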;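 further: 0% = DMSO wells and 100% = excess unlabeled CBFb competitor control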
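test system = Cerulean-tagged RUNX1 Runt domain (FRET donor) fusion protein | reagent = Venus-CBFb binding partner, 100 nM | incubation = protein complex preformed 1 h, compound exposure 1 h, room temperature, dark | detection = FRET fluorescence | read-out basis = loss of energy transfer signal | controls = 5 µM unlabeled CBFb as full-inhibition high control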
Hck Nef HTS – inhibitors of human Hck kinase activated by Nef. P08631. Recombinant Hck-YEEI plus Nef, Z-Lyte FRET kinase assay. inhibition, % at 20 µM. 0.68% of 220,000 active;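 active means Hck-Nef kinase inhibition above about 50%, limit read from the data; inactive means inhibition below that limit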;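 further: 0% = DMSO with Hck plus Nef and 100% = Hck alone without Nef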
Runt-SMMHC FRET – Runt domain-CBFb-SMMHC interaction inhibition | Q01196+Q13951 | Cerulean-Runt/Venus-CBFb-SMMHC FRET ratio 530/480, 1 h | inhibition, % at 20 µM | 0.74% of 220,000 active;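 active means mean inhibition across duplicate retests at 20 µM reaching about 50%, limit read from the data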;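 further: 0% = DMSO wells and 100% = wells with excess untagged CBFb-SMMHC; inhibitors lower the FRET ratio by blocking Runt binding to CBFb-SMMHC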
CaV13 ICDI inh – Primary screen for inhibitors of IQ motif and Ca2+-dependent inactivation inhibitor domain binding in CACNA1D, Förster resonance energy transfer in living cells, …; inhibition, % at 12.3 µM; 0.098% of 340,000 active; HEK cells, CFP/YFP FRET ICDI-IQ, plate reader, 10 min; percent FRET-ratio fall versus neutral wells; AID 743397;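 active means mean replicate inhibition of at least 30% and at least 1% of replicates passing that level; inconclusive means only one of the two criteria is met; inactive means neither criterion is met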;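 further: 0% = median of the neutral control wells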
RanGTP-Impb inh – disruptors of Ran-importin-beta complex formation – biochemical, FRET, CFP-Ran, YFP-importin-beta, homogeneous, primary screen. 1.1% of 300,000 active. inhibition, % (concentration not given with the values). cell-free CFP-Ran/YFP-importin-beta FRET ratio;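 active means more than half of the replicate wells show a fall in the fluorescence ratio signal beyond about 16%, limit read from the data, passing the limit was not always enough; inconclusive means exactly half of the replicate wells pass the set limit; inactive means fewer than half of replicates pass the limit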;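 further: 0% = DMSO wells and 100% = Ran loaded with GDP instead of GTP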
Active calls of the source: *; ? = inconclusive; nt = no result given; + = active, no number; ! = a repeat was not active.

SMILES | Runt-CBFb FRET | Hck Nef HTS | Runt-SMMHC FRET | CaV13 ICDI inh | RanGTP-Impb inh
O=C(O)c1cc2nc(-c3cccs3)cc(C(F)(F)F)n2n1 | 1 | 20 | -10 | -4 | ?
Cc1ccc(S(=O)(=O)CCC(=O)OCC(=O)Nc2cccc(S(=O)(=O)N3CCCCC3)c2)cc1 | nt | nt | nt | 58* | nt
O=C(O)C1C2CCC(O2)C1C(=O)Nc1ccc(F)cc1 (stereo unspecified) | 0 | -7 | -2 | -3 | ?
Cc1ccc(-c2nc(C=Nc3ccc(O)cc3)c(O)o2)cc1 | -6 | 33 | -20 | -78 | 22*
CC(=O)C1=C(O)C(=O)N(c2nnn(C)n2)C1c1cccs1 (stereo unspecified) | 2 | 2 | 2 | -2 | 7
COc1ccccc1N1CCN(C(=O)COc2ccc(Cl)cc2Br)CC1 | -5 | -1 | -3 | nt | -2
COc1ccc2cc(C#CC3=CC(=O)C[C@H](c4ccc(F)cc4)C3)ccc2c1 | nt | nt | nt | -6 | nt
C(=N\Nc1nc2ccccc2[nH]1)/c1ccccn1 | -1 | 18 | 2 | 6 | 3
CCN1CCC2(CC1)C(C#N)=C(N)Oc1c2sc2nc(C)cc(C)c12 | 7 | 2 | 34 | -7 | 28*
O=C1/C(=C/c2cccc([N+](=O)[O-])c2)Oc2cc(O)ccc21 | nt | nt | nt | -23 | ?
CC(C)c1ccc(/C=C2\Oc3c(ccc(O)c3CN3CCN(C)CC3)C2=O)cc1 | -114 | -36 | 88* | + | nt
O=C(Cc1cn2ccsc2n1)Nc1nc2c(s1)CN(Cc1ccccc1)CC2 | 47 | 7 | 77* | -6 | 11
Cc1c(Cl)cccc1NC(=S)N(CCCN1CCOCC1)Cc1cccs1 | 0 | -1 | -1 | -3 | -2
COc1ccc(C[C@H]2CN3C(=NC[C@@H]3Cc3ccccc3)N2CCNC(=O)CCC2CCCCC2)cc1 | 0 | 0 | -1 | 65* | 1
Cc1ccc2nc3c(cc(C(=O)NCc4ccco4)c(=N)n3Cc3ccco3)c(=O)n2c1 | nt | 6 | nt | -4 | 89*
C=CCn1c(N)c(C(=O)Nc2ccc(C)c(C)c2)c2nc3ccccc3nc21 | 3 | 7 | 19 | -4 | 5
CCCCn1c(O)c(N=NC(=O)c2ccco2)c2ccccc21 | -7 | 4 | 0 | -17 | 2
CCCCCn1c(N)c(C#N)c2nc3ccccc3nc21 | 85* | 33 | 63* | -8 | 44*
Cn1ncc([N+](=O)[O-])c1C(=O)n1nnc2ccccc21 | nt | -10 | 0 | 1 | nt
O=C(c1ccccc1)N1CCCC(C(=O)N2CCCCC2)C1 (stereo unspecified) | nt | nt | nt | -3 | -4
Cc1cc(Cl)ccc1OCC(=O)OCC(=O)Nc1ccc(Cl)cn1 | nt | nt | nt | -7 | nt
O=S(=O)(c1ccccc1)N1CCN(C(=S)NCCc2ccccc2)CC1 | nt | nt | nt | -5 | 0
Cc1onc(-c2ccccc2Cl)c1C(=O)Nc1sc2c(c1C#N)CCC2 | 4 | 5 | 8 | -3 | 45*
Cc1cc(C)cc(N(CCC(=O)Nc2nnc(C3CC3)s2)S(=O)(=O)c2ccc(Cl)cc2)c1 | -2 | 1 | -8 | -3 | -1
Cc1cccc(C)c1OCC(=O)NCc1nnc(SCC(=O)NC2CCCCC2)n1C | 0 | -10 | -3 | -8 | 1
SMILES | Runt-CBFb FRET | Hck Nef HTS | Runt-SMMHC FRET | CaV13 ICDI inh | RanGTP-Impb inh
CCOC(=O)c1cc2c(=O)n3ccccc3nc2n(CC2CCCO2)c1=NC(C)=O (stereo unspecified) | 42 | 193* | 59* | 0 | 71*
CCCOc1ccc(CN2CCOCC2)cc1OC | 2 | 5 | -3 | -2 | 3
COc1ccc(N=Cc2c(O)n(-c3ccc(OC)cc3)c(=O)c3ccccc23)cc1 | 3 | 32 | 90* | -17 | 5
CCCCn1c(NC(=O)c2ccco2)c(S(=O)(=O)c2ccc(C)cc2)c2nc3ccccc3nc21 | 4 | 49 | 46 | -4 | 49*
O=c1oc2ccccc2n1CCn1c2ccccc2c2nc3ccccc3nc21 | -285 | 12 | -20 | nt | 28*
[O-]/[N+](=C/c1ccccc1)c1ccccc1 | nt | nt | nt | 45* | nt
Cc1cccn2c(=O)c3cc(C(=O)NC(C)c4ccccc4)c(=N)n(CCCn4ccnc4)c3nc12 (stereo unspecified) | 38 | + | 88* | 75* | +
COc1ccc(CN2C(=O)C(C)Nc3ncnc(N4CCN(c5ccccc5)CC4)c32)cc1 (stereo unspecified) | nt | nt | nt | 63*! | nt
Cc1ccc(F)cc1NC(=O)Cc1ncc(C(F)(F)F)cc1Cl | 0 | -2 | 1 | -5 | -3
COc1ccc(CCn2c(N)c(C(=O)NCc3ccco3)c3nc4ccccc4nc32)cc1OC | 8 | 35 | 25 | 0 | 39*

High-throughput results: PubChem, several laboratories
